The source of these data is PMC5367579 (International Journal of Nanomedicine, 2017).

Ends that are not written are not given here.

In data set [1] the test system is INS-1 cells. The data set can be described thus: Glucose uptake of INS-1 cells. Type of data set: cell-based. As to conditions: 10 nM SCD/peptides or 210 nM SeNPs/SC, KRBH buffer with 16.7 mM glucose, 20 min.
The conditions of data set [2]: cited from earlier work.
In data set [3] the test system is db/db mice. Put plainly: Acute blood glucose lowering after single intraperitoneal dose in db/db mice. It counts as in vivo. Conditions: 20 nmol/kg single intraperitoneal dose. The method in brief:
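Male 10-week-old db/db mice (type 2 diabetic), six groups of eight, with blood glucose measured before treatment. A single intraperitoneal dose of 20 nmol/kg (dosed by peptide content) was given, diluted in sterile normal saline. Blood glucose was read at 0.5 h, then hourly from 1 to 15 h. Controls were saline (same volume), reference peptides at 20 nmol/kg, and peptide-free nanoparticle carrier at 42.1 μg/kg.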

For data set [4], the system named is db/db mice. The data set can be described thus: Chronic 12-week daily administration in db/db mice. As to conditions: daily i.p. 12 weeks, 20 nmol/kg (SC 42.1 μg/kg), mean ± SEM, n=8. It counts as in vivo.
The test system of data set [5] is INS-1 cells. The data set can be described thus: Insulin receptor beta subunit expression in INS-1 cells. Type of data set: cell-based. Conditions: 10 nM SCD/peptides or 210 nM SeNPs/SC, 48 h, Western blot IR-β.

Substance “HSDAVFTDNYTRLRKQVAAKKYLQSIKNKRY-NH2 (C-terminus assumed) [BAY55-9837]” registered a glucose uptake in data set [1] of 1.44 mM. For the same substance, the half-life in data set [2] (in vivo) is on record as ~ 5 min. In data set [3], the “hypoglycemic effect” value is listed as “momentary hypoglycemic effect within 30 min”. In data set [4], this substance returned a CHOL of 2.55 ± 0.25 mmol/L, a Free fatty acid of 1.30±0.19 mEq/L, an HDL-C of 1.46 ± 0.20 mmol/L and an LDL-C of 0.63 ± 0.12 mmol/L. Besides, in data set [4], the TG is 1.93 ± 0.14 mmol/L, the Water consumption came to 27.2 ± 1.90 g/day and the Whole white fat was found to be 15.3 ± 1.28 g. The “insulin receptor expression level vs PBS group” value in data set [5] is 1.25 fold.

Take “pituitary adenylate cyclase activating peptide [PACAP]”: the “half-life of wild PACAP” value in data set [2] (abstract, comparator for SCD half-life, ref not given) is recorded as ~ 5 min.
